A short description of experiment [1]: HUVEC growth inhibition – cell-based, human, primary screen (AID 575;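 active means viability at or below 30% in both replicate assays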;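 further: 100% = median of untreated cell wells with 0.1% DMSO on each plate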). The conditions noted are these: HUVEC proliferation, CellTiter-Glo luminescence, 72 h; at 10 µM; stronger effect = lower value. In outline: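 System: primary human umbilical vein endothelial cells; Quantity: 1250 endothelial cells in each well; Buffer or medium: supplemented EBM, 2% fetal bovine serum; Doses: one dose, 10 µM final, 0.1% DMSO; Incubation: 72 h compound incubation; Technique: ATP-based CellTiter-Glo luminescent read; Evaluation: percent of median DMSO-control luminescence; Controls: vehicle and MePR control wells.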

The nature of experiment [2]: growth inhibitors of H69AR lung tumor, primary screen, human, duplicate replicates (AID 580).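 Further: 100% = mean luminescence of untreated wells and 0% = no signal.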 As to conditions: H69AR lung tumor cells viability, ATP luminescence, 72 h; at 10 µM; stronger effect = lower value.
Experiment [3] can be described thus: reversal of MRP1-mediated doxorubicin resistance, pilot screen, H69AR cells, doxorubicin co-treatment (AID 601;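 active means viability loss from added drug above about 55%, and viability with drug at most 40%, in both replicates, limit read from the data, passing the limit was not always enough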). The conditions noted are these: CellTiter-Glo, 72 h, at 10 µM; for differential viability (reversal): stronger effect = higher value. In general terms: In ATP-based viability assays light output follows the ATP content of the culture.
Experiment [4] in a line: 384-well plate pilot, post-Golgi transport modulator project, inhibition of yeast transport mutant growth (AID 636; in the data active means inhibition above about 31%). As to conditions: absorbance 615 nm, about 18 h, stronger effect = higher value.
Experiment [5] can be described thus: growth suppression of yeast trafficking mutant, preliminary HTS, modulators of trafficking downstream of Golgi apparatus project, 1536-format plate, OD 615 nm (AID 637; in the data active means inhibition above about 30%). As to conditions: yeast transport mutant growth, absorbance 615 nm, 18 h; stronger effect = higher value.
Where [6] appears, read: H69AR cells + 2 uM doxorubicin, measured here: viability with 2 uM doxorubicin, stronger effect = lower value.
Where [7] appears, read: H69AR cells, compound alone cytotoxicity.

Activity calls are given as the source filed them.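 How the source made its calls, unless noted: active means viability at or under a set limit in both replicates, limit being median viability minus 3 SD (cut at about 48% in these data, passing the limit was not always enough); inconclusive means at or under the limit in just one replicate; inactive means at or above the limit in both replicates.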

What is called viability is a read-out of living cells in per cent, often relative to untreated cells. The term inhibition denotes the drop in the measured response relative to a control, in per cent. Regarding `Cc1ccc(C(=O)CSc2nnc(CNc3ccc(C)cc3C)o2)cc1`, the viability in experiment [1] is 81.7% (inactive); in experiment [2], 81.2% (inactive); in experiment [3] (setting [6]), 80.4%; in experiment [3] (setting [7]) it was 81.2%. The differential viability (reversal) in experiment [3] (H69AR cells + 2 uM doxorubicin) is 0.795% (inactive). In addition, the inhibition in experiment [4] is -0.92% (inactive); in experiment [5], -10.5% (inactive).
As for `CC1(C)NC(=O)N(CC(O)CN2CCCCC2)C1=O` (stereo not given), the viability in experiment [1] was 105% (inactive); in experiment [2], 93.1% (inactive); in experiment [3] (setting [6]), 96%; in experiment [3] (setting [7]), 93.1%. Further, the differential viability (reversal) in experiment [3] (H69AR cells + 2 uM doxorubicin) is -2.85% (inactive). For the same compound, the inhibition in experiment [4] is -3.73% (inactive); in experiment [5], -4.92% (inactive).
For the compound `CCOC(=O)CSC1=C(C#N)C(c2ccc(C)cc2)C(C(=O)OC)C(=O)N1` (stereo not given), the viability is 81.7% (inactive) in experiment [1], 91.1% (inactive) in experiment [2], 89.6% in experiment [3] (setting [6]) and 91.1% in experiment [3] (setting [7]). For the same compound, in experiment [3] (H69AR cells + 2 uM doxorubicin), the differential viability (reversal) is 1.55% (inactive). Further, the figures for the inhibition in experiment [4] and in experiment [5] were -1.2% (inactive) and -5.56% (inactive), respectively.
On to `Cn1c(=O)[nH]c(=O)c2c1nc(N1CCNCC1)n2Cc1cccc2ccccc12`, for which the viability in experiment [1] was 85.5% (inactive); in experiment [2] it was 88.8% (inactive); in experiment [3] (setting [6]), 86.4%; in experiment [3] (setting [7]) it was 88.8%. In addition, in experiment [3] (H69AR cells + 2 uM doxorubicin), the differential viability (reversal) is 2.38% (inactive). Also, the inhibition in experiment [4] is -1.56% (inactive); in experiment [5], 4.76% (inactive).
Turning to `Cc1c(C(=O)Nc2ccncc2)oc2c1C(=O)CC(C)(C)C2`, the viability is 95.9% (inactive) in experiment [1], 91.3% (inactive) in experiment [2], 96.6% in experiment [3] (setting [6]) and 91.3% in experiment [3] (setting [7]). The differential viability (reversal) in experiment [3] (H69AR cells + 2 uM doxorubicin) is -5.27% (inactive). In addition, the inhibition in experiment [4] is -8.4% (inactive); in experiment [5], -1.43% (inactive).
With `N=c1sc2ccccc2n1-c1ccccc1`, the viability in experiment [1] is 102% (inactive); in experiment [2] it was 89% (inactive); in experiment [3] (setting [6]) it was 82.4%; in experiment [3] (setting [7]), 89%. Further, the differential viability (reversal) in experiment [3] (H69AR cells + 2 uM doxorubicin) is 6.59% (inactive). The inhibition in experiment [4] was -3.12% (inactive); in experiment [5], 3.33% (inactive).
With `O=C1CN(c2ccccc2F)C(=O)CN1c1ccccc1F`, the viability in experiment [1] is 112% (inactive); in experiment [2] it was 102% (inactive); in experiment [3] (setting [6]), 92.2%; in experiment [3] (setting [7]), 102%. Also, the differential viability (reversal) in experiment [3] (H69AR cells + 2 uM doxorubicin) is 10.3% (inactive). Also, the inhibition in experiment [4] is -1.97% (inactive); in experiment [5] it was -0.63% (inactive).
As for `O=C(O)CCc1ccc(-c2cccs2)n1NC(=O)c1ccco1`, the viability was 105% (inactive) in experiment [1], 96.8% (inactive) in experiment [2], 88.5% in experiment [3] (setting [6]) and 96.8% in experiment [3] (setting [7]). Moreover, the differential viability (reversal) in experiment [3] (H69AR cells + 2 uM doxorubicin) is 8.25% (inactive). In addition, the inhibition in experiment [4] is 0.39% (inactive); in experiment [5] it was 9.05% (inactive).
Regarding `CS(=O)(=O)N1CCN(C(=O)c2ccc(-c3ccccc3)cc2)CC1`, the viability was 96.7% (inactive) in experiment [1], 96.1% (inactive) in experiment [2], 85.9% in experiment [3] (setting [6]) and 96.1% in experiment [3] (setting [7]). Besides, the differential viability (reversal) in experiment [3] (H69AR cells + 2 uM doxorubicin) was 10.2% (inactive). Moreover, the inhibition in experiment [4] was -2.99% (inactive); in experiment [5], 8.25% (inactive).
Take `COc1ccc(N2CCN(C(=O)CSc3ncnc4c3cnn4-c3ccccc3C)CC2)cc1`: the viability in experiment [1] was 55.5% (inactive); in experiment [2], 68.6% (inactive); in experiment [3] (setting [6]), 75.8%; in experiment [3] (setting [7]), 68.6%. Further, the differential viability (reversal) in experiment [3] (H69AR cells + 2 uM doxorubicin) was -7.28% (inactive). In addition, the figures for the inhibition in experiment [4] and in experiment [5] were 0.53% (inactive) and 16% (inactive), respectively.
With `O=c1oc(-c2ccco2)nc2ccccc12`, the viability is 92.6% (inactive) in experiment [1], 91% (inactive) in experiment [2], 86.2% in experiment [3] (setting [6]) and 91% in experiment [3] (setting [7]). For the same compound, the differential viability (reversal) in experiment [3] (H69AR cells + 2 uM doxorubicin) is 4.72% (inactive). The values for the inhibition in experiment [4] and in experiment [5] were -0.78% (inactive) and -2.22% (inactive), respectively.
On to `COC(=O)Cn1cc(C(=O)c2cccs2)c2ccccc21`, for which the viability is 103% (inactive) in experiment [1], 96.4% (inactive) in experiment [2], 86.9% in experiment [3] (setting [6]) and 96.4% in experiment [3] (setting [7]). For the same compound, the differential viability (reversal) in experiment [3] (H69AR cells + 2 uM doxorubicin) is 9.54% (inactive). Besides, the inhibition in experiment [4] is -2.34% (inactive); in experiment [5] it was 1.43% (inactive).
`Fc1c(F)c(F)c(CSc2nc3ccccc3[nH]2)c(F)c1F`: the viability in experiment [1] was 105% (inactive); in experiment [2], 95.8% (inactive); in experiment [3] (setting [6]) it was 84%; in experiment [3] (setting [7]), 95.8%. The differential viability (reversal) in experiment [3] (H69AR cells + 2 uM doxorubicin) is 11.8% (inactive). The inhibition was 0.65% (inactive) in experiment [4] and 3.02% (inactive) in experiment [5].
`COC(=O)c1c(N)sc(C(=O)N2CCOCC2)c1C`: the viability in experiment [1] was 95.2% (inactive); in experiment [2], 97.7% (inactive); in experiment [3] (setting [6]) it was 91%; in experiment [3] (setting [7]), 97.7%. Moreover, the differential viability (reversal) in experiment [3] (H69AR cells + 2 uM doxorubicin) is 6.62% (inactive). The inhibition in experiment [4] is -0.4% (inactive); in experiment [5] it was -5.87% (inactive).
As for `CCOC(=O)c1cc(-c2ccc(N)cc2)sc1N`, the viability is 92.5% (inactive) in experiment [1], 93.4% (inactive) in experiment [2], 84.9% in experiment [3] (setting [6]) and 93.4% in experiment [3] (setting [7]). In addition, in experiment [3] (H69AR cells + 2 uM doxorubicin), the differential viability (reversal) was 8.46% (inactive). Further, the inhibition is -5.07% (inactive) in experiment [4] and -0.95% (inactive) in experiment [5].
Take `CC(C)C1N=C2c3ccccc3N=C(SCC(=O)NCCc3ccc(S(N)(=O)=O)cc3)N2C1=O` (stereo not given): the viability in experiment [1] is 82.8% (inactive); in experiment [2], 86.7% (inactive); in experiment [3] (setting [6]), 82.3%; in experiment [3] (setting [7]), 86.7%. Also, in experiment [3] (H69AR cells + 2 uM doxorubicin), the differential viability (reversal) is 4.46% (inactive). The inhibition was -2.47% (inactive) in experiment [4] and 4.13% (inactive) in experiment [5].
As to `Clc1ccccc1-c1nnc2sc(-c3ccccn3)nn12`, the viability in experiment [1] was 93.8% (inactive); in experiment [2], 86.3% (inactive); in experiment [3] (setting [6]), 77.8%; in experiment [3] (setting [7]), 86.3%. In addition, the differential viability (reversal) in experiment [3] (H69AR cells + 2 uM doxorubicin) was 8.48% (inactive). The inhibition in experiment [4] is -1.97% (inactive); in experiment [5], 4.6% (inactive).
Take `Cc1nc(NCc2ccccn2)c2ccccc2n1`: the viability in experiment [1] is 71% (inactive); in experiment [2], 104% (inactive); in experiment [3] (setting [6]), 87.9%; in experiment [3] (setting [7]) it was 104%. For the same compound, the differential viability (reversal) in experiment [3] (H69AR cells + 2 uM doxorubicin) is 16.4% (inactive). Further, the values for the inhibition in experiment [4] and in experiment [5] were 2.08% (inactive) and 2.7% (inactive), respectively.
For the compound `O=C(CSc1nc2ccccc2o1)N1CCN(c2ccc(Cl)cc2)CC1`, the viability in experiment [1] is 92.6% (inactive); in experiment [2], 87.4% (inactive); in experiment [3] (setting [6]), 85.9%; in experiment [3] (setting [7]), 87.4%. For the same compound, the differential viability (reversal) in experiment [3] (H69AR cells + 2 uM doxorubicin) is 1.47% (inactive). Moreover, the results for the inhibition in experiment [4] and in experiment [5] were -1.56% (inactive) and 6.35% (inactive), respectively.
Turning to `CN(C)C(=O)C12CCC(C)(c3nc4ccccc4nc31)C2(C)C` (stereo not given), the viability in experiment [1] was 105% (inactive); in experiment [2], 88.8% (inactive); in experiment [3] (setting [6]) it was 85.8%; in experiment [3] (setting [7]) it was 88.8%. Moreover, the differential viability (reversal) in experiment [3] (H69AR cells + 2 uM doxorubicin) was 2.95% (inactive). Also, the inhibition is 3.03% (inactive) in experiment [4] and -4.6% (inactive) in experiment [5].
